# A selection: hits, their analogues and other compounds. The true share with any hit is near 4.5%.
# OX1R antag-1 – OX1R (human) antagonism; inhibition, % at 6.6 µM; OX1R-expressing cells, FRET antagonist read-out; hit rate 1.8% among 330,000; in the data active = inhibition mostly above about 38%, no sharp cut-off; inactive = mostly below about 40%;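 also: 0% = agonist challenge alone and 100% = reference antagonist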
# Target sequence (O43613 whole entry, looked up): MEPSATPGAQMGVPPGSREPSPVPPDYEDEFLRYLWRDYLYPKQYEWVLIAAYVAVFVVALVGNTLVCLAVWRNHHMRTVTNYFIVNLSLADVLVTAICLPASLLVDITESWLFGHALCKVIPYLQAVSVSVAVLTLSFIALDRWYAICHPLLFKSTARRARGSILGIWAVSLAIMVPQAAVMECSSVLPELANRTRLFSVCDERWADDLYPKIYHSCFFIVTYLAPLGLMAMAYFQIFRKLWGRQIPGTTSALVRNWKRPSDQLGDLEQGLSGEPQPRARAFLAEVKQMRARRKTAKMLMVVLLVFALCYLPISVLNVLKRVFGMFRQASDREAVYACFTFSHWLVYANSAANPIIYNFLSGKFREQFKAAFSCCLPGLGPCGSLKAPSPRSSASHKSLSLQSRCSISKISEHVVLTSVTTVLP
# OX1R antag-2 – antagonists of human orexin 1 receptor; CHO/OX1R cells, Fluo-8 calcium fluorescence, orexin A; O43613; hit rate 0.43% among 330,000; inhibition, % at 5 µM; AID 434989;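 active = inhibition above its plate's threshold, mean inhibition of all tested compounds on the plate plus 3 SD, cut at about 37% in these data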;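 also: 0% = orexin A challenge wells and 100% = SB-334867-A antagonist wells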
# TAAR1 antagonist – antagonists of human TAAR1; AID 624466; inhibition, % at 3 µM; CHO RD-HGA16 TAAR1, Fluo-8 calcium fluorescence, antagonist; hit rate 1.5% among 360,000;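 active = inhibition above a per-plate cutoff, the mean inhibition of test compounds on that plate plus 3 SD, cut at about 49% in these data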;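 also: 0% = DMSO plus EC80 beta-PEA response and 100% = DMSO alone without agonist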
#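 Test system: RD-HGA16 CHO cells with stable hTAAR1 and Gα16 / Probe or stimulus: EC80 β-phenethylamine stimulus / Times: seeding 17-24 h prior, 75-min 37 °C, 30-min RT dye loading / Detection: Fluo-8 calcium-sensitive fluorescence / Read-out basis: % inhibition scaled between DMSO and EC80 PEA controls / Repeats: singlicate, one well per test compound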
# GPR7 antagonist – antagonists of human GPR7 (neuropeptides B/W receptor 1); P48145; GPR7-expressing cells, fluorescence antagonist assay; inhibition, % at 4.4 µM; hit rate 1.1% among 290,000; AID 1861; in the data active = inhibition above about 16%, passing the limit was not always enough;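 also: cells stimulated with the agonist NPW; 0% = agonist with vehicle and 100% = vehicle without agonist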
# CHO parental Ca – counter-screen for OX1R antagonists: effect in parental CHO cells; parental CHO-K1, ATP-induced calcium, Fluo-8 fluorescence; inhibition, % at 5.6 µM; hit rate 0.63% among 330,000; AID 463079;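 active = inhibition above that plate's mean sample inhibition plus 3 SD, cut at about 26% in these data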;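 also: 0% = ATP-challenged DMSO wells and 100% = DMSO wells without ATP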
#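 Material: Parental CHO cells | Reagent: ATP | Compound dosing: Single nominal dose of 5.6 µM per compound | Detection: Intracellular calcium via Fluo-8 no-wash fluorescent dye | Read-out: % inhibition of ATP-induced calcium mobilization | Benchmarks: Low control ATP plus DMSO, high control DMSO only | Replicates: Singlicate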
# TAAR1 agonist – agonists of human TAAR1; activation, % at 3 µM; CHO RD-HGA16 TAAR1, Fluo-8 calcium fluorescence; vehicle wells 0%, saturating PEA agonist 100%; hit rate 0.99% among 360,000; AID 624467; Q96RJ0;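 active = activation above the mean activation of all test compounds in the run plus 3 SD, cut at about 38% in these data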
#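 Test system: RD-HGA16 (CHO) cells co-expressing Gα16 and hTAAR1 | Doses: Single dose, 3 µM | Schedule: 17-24 h seeding, 75 min 37 °C dye, 30 min RT | Evaluation: % activation from peak over basal fluorescence ratio, DMSO-to-PEA scaled | Technique: Kinetic Fluo-8 calcium fluorescence | Benchmarks: Low control DMSO, high control PEA (EC100)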
# OX1R Fluo8 conf – confirmation of human orexin 1 receptor antagonists; shares compounds with OX1R antag-2; CHO/OX1R cells, orexin A calcium Fluo-8 fluorescence; inhibition, % at 5 µM; hit rate 38% among 1,100; in the data active = inhibition above about 29%;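 also: 0% = agonist challenge alone and 100% = reference antagonist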
# CHO Ca counter – counter-screen: parental CHO calcium response change, triplicate; parental CHO-K1, ATP-induced calcium, Fluo-8 fluorescence; hit rate 9.3% among 1,100; inhibition, % at 5.6 µM; shares compounds with OX1R antag-2;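 active = inhibition above a per-plate limit, the mean inhibition of that plate's test compounds plus 3 SD, cut at about 25% in these data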;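 also: 0% = ATP challenge with DMSO and 100% = DMSO without ATP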
# An asterisk follows results filed as active; . = no result given.
SMILES,OX1R antag-1,OX1R antag-2,TAAR1 antagonist,GPR7 antagonist,CHO parental Ca,TAAR1 agonist,OX1R Fluo8 conf,CHO Ca counter
CCn1c(SCC(=O)N2CCCC2)nc2ccccc2c1=O,16,34*,12,-7,-22,3,0,-8
CC1=C[C@@H](C)[C@@H](c2ccccc2)OC1=O,18,4,8,.,-17,3,.,.
Fc1ccc2nc(Nc3nc4c(F)cccc4s3)sc2c1,41,68*,-8,2,-13,3,51*,0
CCN1CCN(S(=O)(=O)c2ccc(Cl)c(C(=O)NCCc3ccccc3)c2)CC1,1,-22,13,.,-23,6,.,.
CCOC(=O)/C(C#N)=C\c1ccc(CC)s1,23,-10,-1,2,-6,8,.,.
COc1cc(Br)c(/C=C/c2ccc3cccc(O)c3n2)cc1OC,9,-10,6,-3,-1,-1,.,.
O=C(NCc1ccccc1)C1=C[C@@H](c2ccccc2)C[C@@H](OCc2ccc(CO)cc2)O1,19,-14,22,16,-14,3,.,.
Cc1ccc(Sc2c([N+](=O)[O-])ncn2C)cc1,11,-5,-6,-12,-1,8,.,.
Cc1ccc2nc(-c3cccc(Br)c3)c(Cc3ccccn3)n2c1,.,.,3,.,.,-1,.,.
CCOc1ncccc1C(=O)Nc1ccc2c(C)cc(=O)oc2c1,8,-19,-8,-12,1,2,.,.
CCNC(=S)N(Cc1ccc2c(c1)OCO2)C1CC(=O)N(c2ccc(F)cc2)C1=O (stereo unspecified),59,57*,1,6,16,32,1,-4
CCOC(=O)[C@@H](C)N(Cc1ccc(OC)cc1)S(=O)(=O)N(Cc1ccccc1)[C@H](C(=O)OC)C(C)C,9,50*,15,.,7,2,7,58*
COc1cc(Br)cc2cc(C(=O)NCC3CCCO3)c(=O)oc12 (stereo unspecified),10,-16,1,-13,1,0,.,.
O=c1cc(CN2CC(O)Cc3ccc4ccccc4c32)nc2sccn12 (stereo unspecified),47,71*,13,-5,-12,0,57*,-6
Cc1cc(-c2nnc3n2N=C(c2ccc(-c4ccccc4)cc2)CS3)n[nH]1,4,57*,36,3,17,45*,8,-4
CCCC(=O)Nc1c2c(nn1-c1ccc(F)cc1)CS(=O)(=O)C2,4,4,5,-4,-5,4,.,.
O=C(COC(=O)c1cccc(S(=O)(=O)N2CCOCC2)c1)Nc1nc(-c2ccccc2Cl)cs1,9,33,10,4,23,11,36*,26*
Cc1ccn2c(NCc3ccccc3)c(-c3cccc(SC4CCCCC4)c3)nc2c1,32,56,48,.,15,4,18,-4
Cc1ccc(C)c(NC(=O)CCC(=O)N2CCOc3ccccc32)c1,13,-16,-16,-6,4,3,.,.
O=C(CCS(=O)(=O)c1ccc(Br)s1)N1CCc2ccccc21,12,-33,-7,-8,-21,1,.,.
CC(=O)Oc1cccc(NC(=O)c2cccc(C(=O)Nc3cccc(OC(C)=O)c3)c2)c1,3,52*,69*,10,-9,9,14,-2
COC(=O)c1c(C)[nH]c(C(=O)COC(=O)CCNS(=O)(=O)c2cccc(C(F)(F)F)c2)c1C,0,39,16,.,9,21,-6,-13
O=C(CSc1ncnc2c1cnn2CCc1ccccc1)Nc1cccc(C(F)(F)F)c1,38,61*,60*,-10,24,15,-8,-9
COC(=O)C1=C(C)N(Cc2ccccc2)C(=NCc2ccc(OC)cc2)N[C@H]1c1ccccc1,4,0,20,.,-3,29,.,.

# Screening data as filed in PubChem.
